Consider eight compounds from ChEMBL document CHEMBL4400548, “Structure-Based in Silico Screening Identifies a Potent Ebolavirus Inhibitor from a Traditional Chinese Medicine Library” (J Med Chem, 2019).

The source made the active and inactive calls. The calls are words filed in the database; no cut-off is given here.

One experiment concerns Ebolavirus. Description: Antiviral activity against HIV-1-derived Ebolavirus pseudoparticle infected in human TZM-bl cells after 48 hrs by beta-gal based reporter assay. The class given is functional, organism-based. As to conditions: Orthoebolavirus. The procedure, abridged: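 TZM-bl cells were plated at 2 × 10^4 per well 24 h ahead and chilled on ice. EBOVpp (1 in 10 dilution) was spinoculated at 2100g for 30 min at 4 °C, then removed with a PBS wash. Compound (100–0.125 μM) was added in DMEM/5% FBS for 48 h at 37 °C. Cells were fixed in 2% PFA, X-gal stained and imaged for infected/total cells. Triplicate runs; sigmoidal fit for IC50.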

The test system of experiment [1] is Ebola virus - Zaire (1995). Description: Binding affinity to recombinant Ebola virus Zaire Mayinga-76 Envelope glycoprotein assessed as change in melting temperature up to 500 uM by SYPRO-dye based thermal shift assay.

Consider `CN(C)CCOc1ccc(/C(=C(/CCCl)c2ccccc2)c2ccccc2)cc1` [TOREMIFENE], for which, in the experiment on Ebolavirus, the IC50 came to 0.09 µM and it took 3 µM to reach the 80% level (IC80). `O=C(/C=C/C1=Cc2ccccc2OC1)c1ccc(O)cc1`: the result in experiment [1] was inactive.

Take `NC(=O)C1CCN(CCOc2ccc(-c3n[nH]cc3-c3ccccc3)c(O)c2)CC1`: in the experiment with Ebolavirus, the IC50 stood at 3.1 µM and the concentration for an effect of 80% (IC80) is 50 µM. Further, the outcome in experiment [1] was Active.

Turning to `Nc1ccc(SSc2ccc(N)cc2)cc1`, the result in experiment [1] was inactive. Still for that read-out and setting: in the case of `COc1ccc(CC(=O)c2c(C)cc(O)cc2O)cc1` it was “inactive”; in that of `O=C(/C=C/c1cc(Br)cc2c1OCOC2)c1cc(F)ccc1O`, “inactive”; in that of `N#Cc1cc(N)ccc1Sc1cccc(C(F)(F)F)c1`, “inactive”.

Take `Cc1[nH]nc(-c2ccc(OCCN3CCC(C(N)=O)CC3)cc2O)c1-c1ccc(Cl)cc1`: in the experiment with Ebolavirus, the half-maximal inhibitory concentration (IC50) was determined as 0.05 µM and the concentration for an effect of 80% (IC80) came to 0.39 µM. For the same compound, the result in experiment [1] was Active.
